According to publication PMC3409840 (ACS medicinal chemistry letters, 2012):

What was measured:
[1] = Solubility under the NF-κB reporter assay conditions; format: physicochemical; conditions: 50 µM screen
[2] = NMR-based thiol reactivity assay with cysteamine; conditions: two molar equivalents of cysteamine, DMSO-d6/D2O PBS, 1H NMR
p65 [3] = assay: Western blot of p65 in nuclear lysate of NF-κB-induced DU-145 cells; format: cell-based, human
In short: (§1)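 Cells were dosed with test compound at 100 μM or 25 μM, or with DMSO vehicle, and the NF-κB pathway was then induced with TNF-α. Controls were noninduced and TNF-α-induced cells, both given vehicle.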

DU-145 = assay: Cellular cytotoxicity by Alamar Blue staining, DU-145; format: cell-based, human; conditions: for IC50 against DU-145 relative to reported IC50 of cryptocaryone: fold higher than cryptocaryone
p65 [4] = assay: Western blot of p65 in nuclear lysate of NF-κB-induced CCRF-CEM cells; format: cell-based, human
In short: as §1

IL-8 = assay: Secreted IL-8 protein by ELISA in TNF-α-induced DU-145 cells; format: cell-based, human
In short: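 DU-145 cells dosed with DMSO vehicle or test compound (100 μM and 33 μM), followed by TNF-α induction of the NF-κB pathway. Non-induced and induced vehicle controls were included. Secreted IL-8 protein in the cell medium was quantified by ELISA.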

NF-κB = NF-κB luciferase reporter assay in A549 cells induced with TNF-α; format: cell-based, human
In short: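 A549 lung cancer cells carrying a stably transfected luciferase reporter behind six consensus NF-κB binding-site repeats. Cells induced with TNF-α and treated with test compound at 100, 50 and 10 μM (preliminary screen at 50 μM). Non-induced and TNF-α-induced wells serve as controls. Read-out is luciferase signal. Cell viability was checked in parallel under identical conditions.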

IL-8 mRNA = assay: Semi-quantitative RT-PCR of IL-8 mRNA in TNF-α-induced DU-145 cells; format: cell-based, human; conditions: 33 µM, lowest concentration tested
In short: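 DU-145 cells given DMSO vehicle or test compound (100 μM and 33 μM), then induced with TNF-α, alongside non-induced and induced controls. IL-8 mRNA was assessed by semiquantitative (traditional) RT-PCR, with GAPDH mRNA amplified as the reference transcript.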

RWPE-1 = assay: Cellular cytotoxicity by Alamar Blue staining, RWPE-1; format: cell-based, human; conditions: mean ± SD
CCRF-CEM = assay: Cellular cytotoxicity by Alamar Blue staining, CCRF-CEM; format: cell-based, human; conditions: 48-hr cytotoxicity assay, mean ± SD
Vero = assay: Cellular cytotoxicity by Alamar Blue staining, Vero; format: cell-based, African green monkey; conditions: mean ± SD
IκBα = conditions: 16 µM; cited from earlier work

Q: For CO[C@@]12C=C(Br)C(=O)C[C@@H]1/C(=C(/OC(C)=O)c1ccccc1)CC2 (racemic) [Compound 4], which “solubility under the assay conditions” value [1] is on record?
A: The value was “poorly soluble under the assay conditions”.

Q: For CC(=O)O/C(=C1\CO[C@]2(C)C=CC(=O)C[C@H]12)c1ccccc1 (racemic) [Compound 10], which “time to disappearance of vinyl proton doublets after cysteamine addition” value [2] is on record?
A: Its value is no more than 5 min.

Q: What about the “inhibition of nuclear translocation of p65” value (shortened to “inhibition … of p65”) (p65 [3]; 25 µM) of the same molecule?
A: Its value is “Partial inhibition of p65 nuclear translocation”.

Q: And the “inhibition … of p65” value (p65 [3]; 100 µM)?
A: Its value is “completely inhibited nuclear translocation of p65”.

Q: What about the “IC50 against DU-145 relative to reported IC50 of cryptocaryone” value (DU-145) of the same molecule?
A: Its value is “approximately 15 fold”.

Q: And the “inhibition … of p65” value (p65 [4]; 25 µM)?
A: Its value is “Partial inhibition of p65 nuclear translocation”.

Q: What about the “inhibition … of p65” value (p65 [4]; 100 µM) of the same molecule?
A: The value was “completely inhibited nuclear translocation of p65”.

Q: What about the “secreted IL-8 levels” value (IL-8; 33 µM) of the same molecule?
A: Its value is 3,480 pg/mL.

Q: Which “enhancement in potency compared with racemic 11” value (NF-κB; 50 µM) does the source give for CC(=O)O/C(C)=C1\CO[C@]2(c3ccccc3)C=CC(=O)C[C@H]12 (racemic) [Compound 11] here?
A: Its value is 2 fold.

Q: And the “IL-8 mRNA production (in words)” value (IL-8 mRNA)?
A: Its value is “visibly lower levels than that of 10”.

Q: And the “inhibition … of p65” value (p65 [3]; 25 µM)?
A: Its value is “Partial inhibition of p65 nuclear translocation”.

Q: And the “inhibition … of p65” value (p65 [3]; 100 µM)?
A: Its value is “completely inhibited nuclear translocation of p65”.

Q: And the “IC50 against DU-145 relative to reported IC50 of cryptocaryone” value (DU-145)?
A: The value was “approximately 15 fold”.

Q: And the “inhibition … of p65” value (p65 [4]; 25 µM)?
A: The value was “Partial inhibition of p65 nuclear translocation”.

Q: What about the “inhibition … of p65” value (p65 [4]; 100 µM) of the same molecule?
A: Its value is “completely inhibited nuclear translocation of p65”.

Q: What about the “secreted IL-8 levels” value (IL-8; 33 µM) of the same molecule?
A: Its value is 2,970 pg/mL.

Q: And the “effect on IL-8 protein levels (in words)” value (IL-8; highest concentration tested (100 µM))?
A: The value was “depleted IL-8 protein levels to nearly undetectable levels”.

Q: For CC(=O)O/C(=C1\CO[C@]2(C)CCC(=O)C[C@H]12)c1ccccc1 (racemic) [Compound 12], which “IC50 RWPE-1” value (RWPE-1) is on record?
A: Its value is “no appreciable toxicity”.

Q: And the “decrease in potency compared to 11” value (NF-κB; 100 µM)?
A: Its value is ~ 4 fold.

Q: What about the “reduction of NF-κB activity” value (NF-κB; 100 µM, highest concentration tested) of the same molecule?
A: The value was 24%.

Q: And the “IC50 CCRF-CEM” value (CCRF-CEM)?
A: Its value is “no appreciable toxicity”.

Q: And the “IC50 DU-145” value (DU-145; 48-hr cytotoxicity assay, Alamar Blue, mean ± SD)?
A: Its value is “no appreciable toxicity”.

Q: What about the “IC50 Vero” value (Vero) of the same molecule?
A: Its value is “no appreciable toxicity”.

Q: What about the “secreted IL-8 levels” value (IL-8; 100 µM) of the same molecule?
A: The value was 4,900 pg/mL.

Q: Which “inhibition of IκBα degradation (in words)” value (IκBα) does the source give for O=C1C[C@@H]2/C(=C(O)\C=C\c3ccccc3)C(=O)C=C[C@@H]2O1 [cryptocaryone] here?
A: Its value is “inhibit the degradation of IκBα”.
